dFosB act: activators of mouse delta FosB homodimer; AID 493131; P13346; activation, % at 25 µM; 340,000 tested, 0.99% active; purified delta FosB, TAMRA-CDK5 oligo fluorescence polarization; percent of positive-control signal above neutral wells;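 active means mean activation above about 17%, with every replicate also reaching it, limit read from the data, passing the limit was not always enough; inconclusive means only one of the two conditions met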
Target sequence (P13346 whole entry, looked up): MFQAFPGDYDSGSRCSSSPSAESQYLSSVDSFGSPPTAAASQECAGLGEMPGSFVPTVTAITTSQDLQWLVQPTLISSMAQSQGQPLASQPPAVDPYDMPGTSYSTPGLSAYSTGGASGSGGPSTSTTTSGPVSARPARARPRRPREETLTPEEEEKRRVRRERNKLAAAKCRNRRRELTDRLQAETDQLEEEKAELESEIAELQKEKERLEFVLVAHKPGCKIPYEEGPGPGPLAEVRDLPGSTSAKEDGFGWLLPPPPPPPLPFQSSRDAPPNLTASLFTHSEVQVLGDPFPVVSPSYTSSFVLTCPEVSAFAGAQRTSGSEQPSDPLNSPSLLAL
CAL PDZ FP-1: blocks peptide binding to human CAL PDZ domain. purified CAL PDZ, TMR-peptide fluorescence polarization, 1 h. inhibition, % at 20 µM. 330,000 tested, 0.02% active. AID 504414;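 active means highest replicate inhibition of at least 40%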;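 further: plate controls were DMSO neutral control wells for no effect and unlabeled competitor peptide control wells for full effect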
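Assay system – tagged CAL PDZ protein CerCALP, purified · Timing – 1 h at RT · Compound – single point, 20 µM · Measured by – fluorescence polarization from S- and P-plane intensities, G-factor corrected · Evaluation – inhibition from polarization loss · Probe or stimulus – TMR reporter peptide T*-PRC34 · Buffer or medium – pH 7.4 phosphate-saline buffer, reducing agent, detergent, IgG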
PKA-R1A act: activates the PKA-R1A holoenzyme complex; PKA-R1A dissociation, Cy5-IP20 fluorescence polarization; scaled: DMSO 0%, 113 µM cGMP 100%; activation, % at 11.4 µM; 340,000 tested, 0.083% active;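 active means percent activation above the mean of all tested compounds plus 3 SD, cut at about 19% in these data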;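 further: higher means more PKAc released from R1A so a rise in polarization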
CAL PDZ FP-2: blocks peptide binding to the human CAL PDZ domain; 300,000 tested, 0.92% active; inhibition, % at 24.9 µM; AID 602252; purified CAL PDZ, TMR-peptide fluorescence polarization, 1 h;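 active means mean inhibition of at least 30% with at least half of replicates also reaching 30%; inconclusive means no clear call, values can overlap the other calls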;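 further: 0% = DMSO neutral control and 100% = excess unlabeled competitor peptide PRC23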
PKA-R2B act: PKA-R2B complex activation. PKA-R2B holoenzyme dissociation, Cy5-IP20 fluorescence polarization; R2B truncated from residue 108, S112A mutant; 0% DMSO only, 100% 113 µM cGMP. activation, % at 11.4 µM. 340,000 tested, 0.079% active;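 active means activation above a cutoff set at the mean over all compounds plus 3 SD, cut at about 18% in these data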;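 further: higher means more holoenzyme dissociation and a rise in polarization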
NTR1 ag: NTR1 (human) agonism. 330,000 tested, 0.17% active. activation, % at 20 µM. AID 493036. NTR1-U2OS beta-arrestin-GFP spot imaging, agonist mode;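 active means activation at or above 40% of the spot to cytoplasm intensity ratio, with at least 20 cells analyzed; inconclusive means wells under 20 cells, flagged as cytotoxic or low count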;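 further: 0% = DMSO without peptide and 100% = 100 nM NTR1 peptide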
R2B FP artifact: FP assay interference, PKA-R2B counter-screen; shares compounds with PKA-R2B act; FP artifact counterscreen, fluorescence polarization; activation, % at 11.4 µM; 270 tested, 6% active; AID 504796; in the data active means activation above about 20%;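 further: Cy5 labelled IP20 peptide probe with compound but no PKA protein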
PKA-R2B act conf: PKA-R2B complex activation, confirmation. shares compounds with PKA-R2B act. fluorescence polarization. activation, % at 11.4 µM. 270 tested, 9% active; in the data active means activation above about 19%
* hit, by the source's call; ? = inconclusive; · = no result given. A selection: hits, their analogues and other compounds. The true share with any hit is near 2%.

SMILES | dFosB act | CAL PDZ FP-1 | PKA-R1A act | CAL PDZ FP-2 | PKA-R2B act | NTR1 ag | R2B FP artifact | PKA-R2B act conf
O=C(COC(=O)COc1ccc(Cl)cc1)Nc1ccc2c(c1)OCCO2 | -8 | -4 | 1 | · | 19* | -1 | 3 | 4
CC(NCCc1ccc(S(N)(=O)=O)cc1)C(=O)NCCc1ccc(F)cc1 (centres undefined) | 0 | 1 | -14 | 6 | -9 | -2 | · | ·
COc1ccc(NC(=O)CCN2CCN(S(=O)(=O)c3ccc(F)cc3)CC2)cc1 | -5 | -1 | -5 | · | -3 | -1 | · | ·
COc1ccccc1NC(=O)C1CCN(C(=O)C2CC(=O)N(c3ccc(C)cc3)C2)CC1 (centres undefined) | 0 | -3 | 5 | -4 | 20* | -3 | 6 | 4
COc1ccc(NS(=O)(=O)c2cc(NC(=O)c3ccccc3)ccc2N2CCOCC2)cc1 | -6 | -2 | -6 | -1 | -11 | 0 | · | ·
COC(=O)Cc1cnc(NC(=O)C2C3CCC(C3)C2C(=O)O)s1 (centres undefined) | -5 | 1 | 4 | 9 | 19* | -2 | 2 | 4
CC1CCCC(C)N1C(=O)CN1C(=O)c2ccccc2S1(=O)=O (centres undefined) | 6 | -1 | -9 | -1 | -11 | -2 | · | ·
Cc1nc(C)c(C(=O)N(c2ccc(F)cc2)C(C(=O)NCC2CCCO2)c2ccccc2)s1 (centres undefined) | 0 | 0 | -5 | · | 20* | 0 | -1 | -4
O=C(Nc1ccc(C(=O)O)cc1)/C(=C\c1ccco1)NC(=O)c1ccc(Br)cc1 | · | · | 0 | · | 24* | · | 4 | 1
Cc1nnc(NC(=O)CSc2nnc(CNC(=O)C34CC5CC(CC(C5)C3)C4)n2C2CCCCC2)s1 | 6 | -1 | 5 | 2 | -3 | 5 | · | ·
Cc1ccc(Nc2c(-c3ccccn3)nc3ccc(C)cn23)cc1 | ? | 1 | -1 | -2 | -6 | 10 | · | ·
Cc1occc1C(=O)N1CCC2(CCCN(Cc3ccc(F)c(F)c3)C2)C1 (centres undefined) | -14 | -1 | 0 | · | -6 | 0 | · | ·
CN1CCN(c2ccc(NC(=O)COc3cccc4ccccc34)cc2)CC1 | -3 | -1 | 1 | -2 | 7 | 2 | · | ·
Nc1nnc(Cc2cccc(Br)c2)s1 | -2 | -1 | 7 | · | 20* | -1 | 1 | -4
CN(CC(=O)Nc1ccc(F)cc1)C(=O)c1ccc(-c2ccc(F)cc2)o1 | · | · | -8 | · | -8 | · | · | ·
O=C(CCc1ccccc1)Nc1ccc(NC(=O)c2ccco2)cc1 | 3 | -2 | -15 | -2 | -3 | -1 | · | ·
Nc1nc(-c2ccc(Cl)cc2)nn1C(=O)c1ccco1 | 9 | 0 | 4 | -1 | -9 | -3 | · | ·
CCN(CC(=O)Nc1c(F)cccc1F)C(=O)CSCC(=O)Nc1ccc(OC)cc1 | 1 | -1 | 6 | -2 | -3 | 1 | · | ·
CCc1cc2c(=O)n(CC(=O)NC3CCCCC3)cnc2s1 | 1 | -3 | 9 | 0 | 19* | 0 | -1 | 1
COc1ccccc1C(=O)NNS(=O)(=O)c1ccc(F)cc1 | 4 | 0 | -8 | -5 | 7 | 0 | · | ·
Fc1ccccc1CSc1nnc2ccc(-c3ccncc3)nn12 | -15 | -4 | 2 | -5 | 19* | 0 | 2 | 4
Cn1c(/C(C#N)=C(\O)c2ccc(S(=O)(=O)N3CCCCC3)cc2)nc2ccccc21 | -11 | -3 | 0 | 1 | 19* | 4 | 2 | 2
CC1(C)C(/C=C/C=C/C=C/C=C2\N(CCCCS(=O)(=O)O)c3ccc4ccccc4c3C2(C)C)=[N+](CCCCS(=O)(=O)[O-])c2ccc3ccccc3c21 | -15 | 2 | -7 | -9 | -2 | -2 | · | ·
O=C1Nc2ccccc2/C1=C/c1cnc(-c2ccccc2)[nH]1 | ? | 1 | -13 | 0 | 19* | 6 | 0 | 5
COc1cccc(CC(NC(C)=O)C(=O)NC2CCN(C(=O)c3ccncc3)CC2)c1OC (centres undefined) | 1 | -3 | -5 | -16 | 19* | -1 | 6 | 2
SMILES | dFosB act | CAL PDZ FP-1 | PKA-R1A act | CAL PDZ FP-2 | PKA-R2B act | NTR1 ag | R2B FP artifact | PKA-R2B act conf
Cc1cccc(C)c1N1CCN(c2nc(N(C)C)oc(=O)c2C#N)CC1 | 5 | -1 | 2 | · | 20* | 3 | 2 | 5
Cn1c(N)c(C(=O)COC(=O)/C=C/c2ccccc2)c(=O)n(C)c1=O | -9 | -1 | 3 | -2 | -4 | 7 | · | ·
CC(C)C[C@H]1CNC(=S)N1CC1CCN(CCCCc2ccccc2)CC1 | 4 | 0 | -6 | -7 | -7 | · | · | ·
Cc1cccc(C)c1NC(=O)C(C)Sc1nnc(C)n1CC1CCCO1 (centres undefined) | 2 | -2 | 4 | -2 | 4 | -2 | · | ·
COC(=O)[C@H](C)N(Cc1ccc(Cl)c(Cl)c1)S(=O)(=O)CCN1CCN(c2ccccc2)CC1 | 2 | -1 | -3 | 0 | 1 | 2 | · | ·
CN(C)CCCn1cnc2c(c1=N)C(c1ccccc1)c1ccc3ccccc3c1O2 (centres undefined) | -9 | -9 | -4 | -11 | 22* | 14 | 2 | 2
C=CCn1c(SCC(=O)Nc2ccc(O)cc2)nc2sc(CC)cc2c1=O | 0 | -4 | -7 | -3 | 1 | 3 | · | ·
C=CCNc1nc2c(c(=O)[nH]c(=O)n2C)n1Cc1cccc(C)c1 | 1 | 1 | 10 | -3 | 22* | · | 2 | 5
Cc1cccc(Cn2c(C)c(C)c3cc(C(=O)NCCN4CCOCC4)ccc32)c1 | -9 | -3 | 5 | 22 | 12 | -1 | · | ·
O=S1(=O)CCOC(CO)CN1Cc1ccc(Cl)c(Cl)c1 (centres undefined) | -3 | -1 | 3 | -3 | 10 | 4 | -3 | -1
CCCCCc1cc(=O)oc2c(C(CCN3CCCCC3)c3ccc4c(c3)OCO4)c(OC)cc(OC)c12 (centres undefined) | ? | 0 | 3 | -2 | -7 | 16 | · | ·
Cc1c(Cl)c(C(=O)NC2C3CC4CC(C3)CC2C4)nn1C (centres undefined) | -6 | -2 | 1 | -4 | 20* | 0 | 3 | 1
CCn1c(=O)c(C(=O)Nc2ncccc2C)c(O)c2ccccc21 | -34 | -3 | 0 | -10 | -4 | 2 | · | ·
COc1ccc(OC)c(-c2nnc3n2N=C(c2ccc(OC)c(OC4CCOC4)c2)CS3)c1 (centres undefined) | 4 | -4 | 1 | -5 | 19* | -1 | -1 | -3

Compound activity as filed in PubChem.
